MEKK2wt PB1 HTS: raises or lowers MEK5 binding to wildtype human MEKK2 PB1 domain. Q9Y2U5. bead flow cytometry, Alexa488-MEK5 binding to MEKK2 WT; actives lie on both sides. binding response (% of control), % at 10 µM. actives 1.1% (n = 290,000). AID 1531; in the data active = binding response below about 67% or above about 130%
MEKK3 PB1 HTS: modulators (inhibitors or enhancers) of MEK5 binding to human MEKK3 PB1 domain; Q99759; bead-based flow cytometry, Alexa488-MEK5 binding to MEKK3; actives lie on both sides; 0 = blocked by unlabeled MEK5, 100 = vehicle; binding response (% of control), % at 10 µM; actives 1.4% (n = 290,000);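 active = binding response more than 3 SD above or below the average of its plate-row segment, actives on both sides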;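 note: Alexa488 bead fluorescence after subtracting the streptavidin-only scavenger bead signal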
ATG4B inhibitor: blocks human ATG4B protease cleavage of LC3 substrate; ATG4B cleavage of LC3-PLA2, NBD-HPC fluorescence, 1 h; actives 0.51% (n = 340,000); inhibition, % at 8.33 µM; in the data active = inhibition above about 40%
Target sequence (Q9Y4P1 whole entry, looked up): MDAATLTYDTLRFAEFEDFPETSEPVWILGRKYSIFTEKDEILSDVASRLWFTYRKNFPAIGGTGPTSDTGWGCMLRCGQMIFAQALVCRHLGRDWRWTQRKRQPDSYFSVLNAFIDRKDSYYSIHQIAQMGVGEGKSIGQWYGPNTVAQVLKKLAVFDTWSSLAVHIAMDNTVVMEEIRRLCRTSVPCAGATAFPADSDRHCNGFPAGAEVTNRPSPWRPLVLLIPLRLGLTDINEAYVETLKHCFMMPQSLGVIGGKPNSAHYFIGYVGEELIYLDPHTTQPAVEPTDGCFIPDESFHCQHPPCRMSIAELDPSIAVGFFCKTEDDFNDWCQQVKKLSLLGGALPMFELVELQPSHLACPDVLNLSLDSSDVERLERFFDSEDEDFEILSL
B2AR ag: activates human beta-2 adrenergic receptor causing internalization. actives 0.43% (n = 340,000). response, % (concentration not given with the values). Am2.2-beta2AR cells, FAP receptor internalization, flow cytometry;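 active = response above a set limit, near 3 SD of response in nonfluorescent compounds, cut at about 42% in these data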
Dynein cargo inh: blocks dynein driven cargo transport along microtubules. 3617.4 mouse cells, GR-EGFP nuclear translocation imaging; test concentration mostly 20 µM; stimulated with dexamethasone, 1 µM; hits give low values. z-score, hits read low. actives 0.47% (n = 220,000). AID 1381;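 active = plate z-score of nuclear minus cytoplasmic receptor signal below a set negative limit, without overly bright fluorescence or cell loss, cut at about -3.5 in these data, passing the limit was not always enough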;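 note: z-score of nuclear minus cytoplasmic ring GR-EGFP intensity difference per well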
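Buffer or medium: tet-free medium with charcoal-stripped serum / Also added: dexamethasone agonist, 1.0 µM final, for 30 min / Timing: induction 48 h, compound 1 h, agonist 30 min / Measured by: high-content fluorescence imaging after fixation / Read-out: nuclear-to-cytoplasmic GR-EGFP distribution per well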
MEKK2mut PB1 HTS: signal of MEK5 binding to mutant human MEKK2 PB1 domain; bead flow cytometry, Alexa488-MEK5 binding to MEKK2 mutant; percent response, % at 10 µM; actives 0.35% (n = 290,000); AID 1530; in the data active = percent response above about 24%, passing the limit was not always enough
MEKK2wt confirm: raises or lowers MEK5 binding to wildtype human MEKK2, retest; binding response (% of control), % at 10 µM; AID 1892; bead flow cytometry, Alexa488-MEK5 binding to MEKK2 WT; actives lie on both sides; actives 2.4% (n = 5,900); shares compounds with MEKK3 PB1 HTS; in the data active = binding response below about 16% or above about 210%; inactive = in between
MEKK2mut confirm: signal of MEK5 binding to mutant human MEKK2, retest. shares compounds with MEKK3 PB1 HTS. bead flow cytometry, Alexa488-MEK5 binding to MEKK2 mutant. percent response, % at 10 µM. actives 2% (n = 5,900). AID 1893; in the data active = percent response mostly above about 71%, no sharp cut-off; inactive = mostly below about 38%;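 note: higher means compound restores mutant binding toward wildtype level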
MEKK3 confirm: confirmation of inhibitors of MEK5 binding to human MEKK3. shares compounds with MEKK3 PB1 HTS. bead flow cytometry, Alexa488-MEK5 binding to MEKK3; hits give low values. binding response (% of control), % at 10 µM. actives 1.8% (n = 5,900). AID 1894;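 active = binding response below 72% of control, or above a set upper limit, though filed actives all read lower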;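 note: 100% = DMSO only wells and 0% = binding blocked by excess unlabeled MEK5; lower values mean stronger disruption of MEK5 binding to MEKK3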
Starred values were filed as active, the others as inactive; . = not tested or not shown; [ ] = remark or other dose. A selection: hits, their analogues and other compounds. The true share with any hit is near 2.9%.

SMILES	MEKK2wt PB1 HTS	MEKK3 PB1 HTS	ATG4B inhibitor	B2AR ag	Dynein cargo inh	MEKK2mut PB1 HTS	MEKK2wt confirm	MEKK2mut confirm	MEKK3 confirm
CN(Cc1ccc(F)cc1)C(=O)c1cc(S(=O)(=O)N2CCCCC2)ccc1N1CCOCC1	.	.	1	-1	.	.	.	.	.
Cc1cc(C)c2c(NC(=S)NC(=O)c3ccccc3)n[nH]c2n1	51	42*[inhibitor]	-4	-16	0.04	-18	101	8	104
CCCOP(=O)(c1ccccc1)c1ccccc1	106	141*	2	2	-0.39	0	97	-6	99
CN(C)CCCN(C(=O)CCc1ccccc1)c1nc2ccc(Cl)cc2s1	164*	114	5	18	0.47	43	184	51	111
COc1ccc(S(=O)(=O)NCCSCc2ccc(Cl)cc2)cc1NC(C)=O	.	.	-11	5	.	.	.	.	.
Cc1ccc(-n2nnc3c(=O)n(Cc4ccccn4)cnc32)cc1C	97	109	-3	-3	0.16	175*	96	2	102
COc1ccc(C(=O)N2CCOCC2)cc1Br	121	125*	-7	-2	-1.1	7	93	-3	96
Cc1ccc(NC(=O)C2CCN(C(=O)OC(C)(C)C)CC2)cc1S(=O)(=O)N1CCCCC1	.	.	0	12	.	.	.	.	.
COc1cc(/C=C2\C(=N)N3N=C(C)SC3=NC2=O)cc(Cl)c1OCCOc1ccc(NC(C)=O)cc1	107	103	4	4	.	4	.	.	.
Nc1nnc(CCS(=O)(=O)c2ccc(Br)cc2)s1	96	102	-3	1	-0.28	1	.	.	.
COc1ccc2c(c1)c(CC(=O)Nc1ccc(C(C)=O)cc1)c(C)n2C(=O)c1ccc(Cl)cc1	92	47*[inhibitor]	-12	-9	-0.45	1	105	-3	101
COc1ccc(CNCc2cn(-c3cccc(F)c3)nc2-c2ccc(C)o2)cc1	168*	101	12	7	1.6	26	172	31	109
COc1cccc(CNC(=O)COC(=O)CCc2cc(OC)c(OC)c(OC)c2)c1	.	.	8	-2	.	.	.	.	.
COc1ccc(N2CCN(C(CNC(=O)C(=O)NCC3CCCO3)c3ccco3)CC2)cc1 (stereo not drawn)	114	132*	-10	10	0.35	1	105	0	102
CCOc1ccc(C(=O)Nc2ccccc2N2CCOCC2)cc1	92	94	3	3	1.1	-6	.	.	.
Cc1snc(S(=O)(=O)/C(C#N)=N/Nc2ccc(C(F)(F)F)cc2)c1C#N	101	102	-9	18	-0.49	4	.	.	.
COc1ccc(NC(=O)CN(C)C(=O)c2sc3cc(Cl)ccc3c2Cl)cc1	.	.	-5	-12	.	.	.	.	.
O=C(c1cccc(NS(=O)(=O)c2ccc(Br)cc2)c1)N1CCN(c2ccccc2O)CC1	.	.	3	4	.	.	.	.	.
O=C(N/N=C/C=C/c1ccccc1[N+](=O)[O-])c1cc(-c2cccnc2)nc2ccccc12	90	65*[inhibitor]	22	1	-0.41	-2	103	3	106
COc1cc(C(=O)NCC(c2cccs2)N2CCOCC2)cc(Br)c1OCc1ccccc1 (stereo not drawn)	.	.	-1	7	.	.	.	.	.
COc1cc(CNC2CCCC2)cc(OC)c1OC	97	101	1	-2	0.5	1	.	.	.
O=C(NNC(=S)Nc1cccc(C(F)(F)F)c1)c1ccccc1Cl	91	66*[inhibitor]	-2	8	-0.47	1	103	4	100
FC(F)(F)c1cccc(NC(=S)NCc2ccccn2)c1	97	91	0	-3	0.84	-1	.	.	.
